# Cl transport mod: modulators of human KCC2 chloride dependent transport; 190,000 tested, 2.2% active; B-score of Tl+ flux slope (higher = more flux/activation; lower = inhibition) at 10 µM; KCC2 cells, thallium flux FluoZin-2 fluorescence; AID 1456; Q9H2X9;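 active = thallium flux slope and its plate-corrected score both differing from the plate sample mean at a set confidence after two filtering rounds, in either direction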;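 also: slope of fluorescence scaled to starting intensity during 10 to 20 s after thallium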
# KCNQ1 act: human KCNQ1 channel potentiation or activation. P51787. CHO-K1 KCNQ1, thallium flux FluxOR fluorescence; stronger effect = higher value. B-score at 10 µM. 310,000 tested, 0.35% active. AID 2648;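 active = fluorescence ratio B-score, a plate-corrected score, at least three library SD, with initial intensity B-score within 5 SD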
#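 Assay system: stable KCNQ1 CHO-K1 line; medium: assay buffer, equal DMSO in all wells; timing: 90 min dye loading and 20 min compound exposure, both at room temperature; technique: kinetic FluxOR thallium fluorescence, 10-s 1-Hz baseline, 110-s post-stimulus read; read-out basis: B score of baseline-normalized fluorescence ratio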
# KCNQ1 block: blocks the human KCNQ1 potassium channel; CHO-K1 KCNQ1, FluxOR thallium flux fluorescence; stronger effect = higher value; B-score at 10 µM; 310,000 tested, 1.3% active;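 active = compounds whose thallium flux B-score, printed positive for inhibition, exceeds three library SD while starting fluorescence stays within three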;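 also: channel opened by potassium depolarization with thallium stimulus after 20 min compound exposure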
# KCNK9 block: blocks the human KCNK9 two-pore domain potassium channel. 310,000 tested, 1.2% active. Q9NPC2. AID 488922. HEK293 KCNK9, FluxOR thallium flux fluorescence; stronger effect = lower value. B-score at 10 µM;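 active = ratio B-score over 3 SD below the library mean, with starting fluorescence within 5 SD of its mean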;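 also: negative B-score means less thallium flux so channel inhibition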
# Target sequence (Q9NPC2 whole entry, looked up, the tested form may be a part): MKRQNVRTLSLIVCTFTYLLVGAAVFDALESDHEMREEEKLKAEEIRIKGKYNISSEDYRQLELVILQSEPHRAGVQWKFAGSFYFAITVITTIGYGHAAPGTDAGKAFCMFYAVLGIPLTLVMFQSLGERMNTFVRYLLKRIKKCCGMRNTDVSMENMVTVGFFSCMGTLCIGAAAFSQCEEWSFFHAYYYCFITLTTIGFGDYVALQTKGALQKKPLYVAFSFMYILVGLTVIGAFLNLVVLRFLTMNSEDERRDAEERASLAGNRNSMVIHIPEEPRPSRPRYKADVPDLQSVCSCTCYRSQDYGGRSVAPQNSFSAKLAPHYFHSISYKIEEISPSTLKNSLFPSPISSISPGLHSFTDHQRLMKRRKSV
# hERG rescue: shields human hERG channel from block by proarrhythmic agents; CHO-hERG, FluxOR thallium flux, dofetilide IC70 present; activation (rescue from dofetilide block), less the hit threshold, % at 10 µM; 310,000 tested, 0.51% active;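 active = activation above the mean of controls blocked by dofetilide plus 5 SD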;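 also: thallium influx through hERG after potassium depolarization seen as dye fluorescence rise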
# KCNK3 inh: human KCNK3 channel inhibition, primary screen. B-score at 10 µM. AID 602410. 340,000 tested, 0.84% active. O14649. CHO-KCNK3 thallium flux, FluxOR fluorescence; stronger effect = lower value;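 active = B-score under library mean minus 4 SD, starting fluorescence ratio at most library mean plus 5 SD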;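 also: more negative B-score means stronger inhibition of thallium flux through KCNK3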
# Target sequence (O14649 whole entry, looked up): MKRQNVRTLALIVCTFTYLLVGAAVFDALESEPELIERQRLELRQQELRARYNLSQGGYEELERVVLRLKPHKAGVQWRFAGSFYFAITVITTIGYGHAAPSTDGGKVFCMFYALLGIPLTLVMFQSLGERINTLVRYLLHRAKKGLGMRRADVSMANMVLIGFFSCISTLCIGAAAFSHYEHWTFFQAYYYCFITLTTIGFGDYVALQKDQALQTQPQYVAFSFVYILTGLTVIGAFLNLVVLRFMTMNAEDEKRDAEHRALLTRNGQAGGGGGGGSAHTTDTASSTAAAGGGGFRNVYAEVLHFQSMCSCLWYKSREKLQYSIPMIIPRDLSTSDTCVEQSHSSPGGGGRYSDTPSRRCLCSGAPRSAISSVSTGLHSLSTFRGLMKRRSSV
# KCC2 secondary: KCC2 (human) modulation, secondary assay; normalised thallium flux (F/F0 slope) at 10 µM; AID 1713; shares compounds with Cl transport mod; HEK293-KCC2, thallium flux, FluoZin2 fluorescence; stronger effect = higher value; 3,700 tested, 15% active;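 active = thallium flux slope above the same plate's solvent-only control mean plus 3 SD; inconclusive = the two replicate wells disagree; inactive = no significant difference from solvent-only control wells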
# KCC2 bumet counter: thallium flux persisting under bumetanide in KCC2 cells, counter-screen secondary assay | shares compounds with Cl transport mod | HEK293-KCC2 + bumetanide/ouabain, thallium flux FluoZin2; stronger effect = higher value | normalized thallium flux at 10 µM | 3,700 tested, 49% active | AID 1714;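 active = thallium entry rate above the same plate's blocked-transporter control wells by more than 3 SD; inconclusive = the two repeat wells disagree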;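 also: raw slope of fluorescence over initial fluorescence between 10 and 20 s after thallium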
# KCC2 sec2: KCC2 (human) modulation, second secondary assay. shares compounds with Cl transport mod. HEK293-KCC2, thallium flux FluoZin2 fluorescence; actives lie on both sides; F/F0 rise rate, 10–20 s post-thallium. normalized thallium flux at 10 µM. 3,700 tested, 23% active;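 active = thallium flux slope more than 3 SD above or below the plate's solvent-only control mean, mostly below; inconclusive = the two repeat wells disagreed; inactive = no significant shift from solvent-only controls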;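 also: raw slope with 0.1% DMSO as baseline and bumetanide as block control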
# HEK293 Tl flux: counter-screen for KCC2 modulators: effect in parental HEK293 cells; shares compounds with Cl transport mod; thallium flux FluoZin2, ouabain; baseline-ratio fluorescence slope, 10–20 s after thallium; thallium flux rate (normalised fluorescence) at 10 µM; 3,700 tested, 46% active; AID 1716;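 active = thallium flux rate significantly above the same plate's solvent-only control wells, beyond their mean plus 3 SD; inconclusive = the two replicate wells gave conflicting results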
# KCC2 ouabain: KCC2 (human) modulation, ouabain retest | 3,700 tested, 48% active | HEK293-KCC2, thallium flux FluoZin2 fluorescence; bidirectional: low = inhibitor, high = activator | shares compounds with Cl transport mod | raw Tl+ flux slope (below DMSO = inhibition, above = activation) at 10 µM;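 active = thallium flux slope beyond 3 SD from same-plate DMSO control mean in most replicates, usually higher, sometimes lower; inconclusive = repeat tests gave conflicting results; inactive = no significant difference from controls in most replicates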;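 also: slope of initial-normalized fluorescence between seconds 10 and 20 after thallium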
# HEK counter2: counter-screen for KCC2 modulators: effect in parental HEK293 cells; shares compounds with Cl transport mod; thallium flux FluoZin-2 fluorescence slope; thallium flux slope at 10 µM; 3,700 tested, 33% active;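 active = thallium flux slope above the same plate's solvent-control mean plus 3 SD in both duplicate wells; inconclusive = duplicate wells that disagreed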;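 also: run without ouabain in cells lacking the KCC2 cotransporter; slope of fluorescence scaled to its starting value between 10 and 20 s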
# Active calls of the source: *; i = inactive; ? = inconclusive; . = no result shown. Most compounds without a hit are left out; they make up all but 4.1% or so of the library.
SMILES,Cl transport mod,KCNQ1 act,KCNQ1 block,KCNK9 block,hERG rescue,KCNK3 inh,KCC2 secondary,KCC2 bumet counter,KCC2 sec2,HEK293 Tl flux,KCC2 ouabain,HEK counter2
COc1ccc(C(=O)NNC(=O)C(=O)Nc2ccc(C)c(Cl)c2)cc1,47*,58*,i,i,97*,i,0.01*,0.067*,0.054*,0.057*,0.06*,0.051*
CCOC(=O)c1cc2c(ccn2-c2ccc(F)cc2)n1CC(=O)N(CC)CC,-5.5*,i,i,i,-13,i,0.015,0.0036,0.023*,?,0.012*,0.009
Cc1oc(-c2ccc(Cl)cc2)nc1CS(=O)CC(=O)NCc1cccs1 (stereo not drawn),-3.6*,i,i,i,-7,i,0.0065,0.0064,0.028,0.0069,0.017,0.0097
CCOC(=O)c1ccc(N2CN(C3CCCCC3)CNC2=S)cc1,-0.051,i,i,i,1,i,0.0073,0.0049,0.03,0.0085,0.019,0.012
C=CCCCCCCCCc1nc(=S)[nH][nH]1,64*,i,i,i,-2,i,.,.,.,.,.,.
CC(C)NC(=O)C1CCN(C(=O)C(C(=O)c2ccccc2)n2cc(Cl)ccc2=O)CC1 (stereo not drawn),-4.3*,i,i,i,-6,i,0.0098,?,0.036,0.0096*,0.024,?
CC(C)OC(=O)c1nn2c(C(F)(F)F)cc(-c3ccc(Br)o3)nc2c1Br,.,i,i,i,1,i,0.0095,0.0066,0.032,0.0071,0.02,0.011
Cc1c(NC(=O)CSc2ncnc3ccccc23)c(=O)n(-c2ccccc2)n1C,0.45,i,i,i,-4,i,.,.,.,.,.,.
CCC(=O)N1CCc2cc(S(=O)(=O)CCC(=O)NC3CCCCC3)ccc21,.,i,i,i,-6,i,.,.,.,.,.,.
COC(=O)CSc1cc(SCC(=O)OC)c(C#N)c(SCC(=O)OC)c1,-3.2*,i,i,i,-19,i,0.0059,0.0046,0.031,?,0.018,0.0099
CN1CCN(S(=O)(=O)c2ccc(Oc3ccc(F)cc3Br)nc2)CC1,0.26,i,i,i,-9,i,.,.,.,.,.,.
COCCNC(=O)CN(C(=O)Cn1nnc2ccccc21)c1cc(C)cc(C)c1,0.031,i,i,i,1,i,.,.,.,.,.,.
COc1ccc(CCN2CC(C(=O)N(C)Cc3ccc4nsnc4c3)CCC2=O)cc1 (stereo not drawn),.,i,i,i,-6,i,.,.,.,.,.,.
CC(=O)Nc1sc(-c2ccc(Cl)cc2)nc1-c1ccccc1,7.3*,i,i,i,-10,i,0.019*,0.055*,0.033,0.0092*,0.024,0.01
S=c1[nH]nc(COc2ccc(Cl)cc2)n1C1CCCCC1,2.5*,i,i,i,-2,i,0.0052,0.015*,0.033,0.012*,?,0.015*
COC(=O)C1CCCN1S(=O)(=O)c1ccc([N+](=O)[O-])cc1 (stereo not drawn),.,i,i,i,-4,i,.,.,.,.,.,.
COC(=O)c1cc2occc2n1Cc1ccc(Cl)cc1,1.3,i,i,i,-15,i,.,.,.,.,.,.
O=C(CCc1nnc(-c2ccc(-c3ccccc3)cc2)o1)NCCc1ccccn1,-3.2*,i,i,i,-7,i,0.0082,0.0074,0.037,0.0042,?,?
Fc1cccc(F)c1/C=N/NC(=S)Nc1cccnc1,5.2*,i,i,i,-1,i,0.0063,0.012*,0.028,0.012*,?,0.011
CCC(Cc1ccccc1)n1c(=S)[nH]c2ccccc2c1=O (stereo not drawn),50*,i,i,i,4,i,0.019*,0.15*,0.035,0.059*,0.088*,0.017*
COc1ccc(C2/C=C\CN(CC3CC3)CC(=O)N2Cc2ccc(F)cc2)cc1 (stereo not drawn),-3.4*,i,i,i,-13,i,0.007,0.0063,0.031,0.0073,0.017*,0.011
Cc1ccc2[nH]c(=S)cc(C)c2c1,21*,i,i,i,-4,i,0.011,?,0.038,?,?,0.019*
Cc1ccc(N2CN=C3SCC(=O)N3C2)cc1C,0.83,i,i,i,-14,i,.,.,.,.,.,.
CCC(C)n1c(=S)[nH]c2ccccc2c1=O (stereo not drawn),101*,14*,i,i,14*,i,0.042*,0.14*,0.055*,0.13*,0.11*,0.039*
CCOC(=O)/C(C#N)=N/Nc1ccccc1C(=O)O,0.0033,i,i,i,-6,i,.,.,.,.,.,.
SMILES,Cl transport mod,KCNQ1 act,KCNQ1 block,KCNK9 block,hERG rescue,KCNK3 inh,KCC2 secondary,KCC2 bumet counter,KCC2 sec2,HEK293 Tl flux,KCC2 ouabain,HEK counter2
COc1cccc(CN2CC(C(=O)NCCCc3ccc(C)cc3)CCC2=O)c1 (stereo not drawn),.,i,i,i,-4,i,.,.,.,.,.,.
O=C(Nc1ccc(Nc2ccccc2)cc1)c1ccc(Br)o1,-5.7*,i,i,-7.7*,-18,i,?,0.0048,0.03,0.0067,0.013*,?
COc1cccc([C@@H]2Oc3ccc(OC)cc3C(=O)[C@H]2OC(=O)NCc2ccc3c(c2)OCO3)c1,42*,i,i,i,4.6*,.,0.0061,0.058*,0.064*,0.068*,0.055*,0.051*
Cc1ccc(NC(=O)c2c(C(F)(F)F)nn(C)c2SCc2cccc(C(F)(F)F)c2)cc1C,0.19,i,i,i,-11,i,.,.,.,.,.,.
O=C(O)CC(NC(=O)c1ccco1)c1ccco1 (stereo not drawn),.,i,i,i,-2,i,.,.,.,.,.,.
NC1=NC[C@@H](Cc2ccc(O)cc2)N1CCc1cc(C(F)(F)F)cc(C(F)(F)F)c1,-3.2*,i,i,i,-9,i,0.0056,0.0045,0.022*,0.0076,0.014*,0.0096
COc1ccc(NC(=O)OC(C)C)cc1,0.43,i,i,i,0,i,.,.,.,.,.,.
NC(=S)n1[nH]c(-c2ccc([N+](=O)[O-])cc2)c(N=Nc2ccc(O)cc2)c1=O,.,i,i,i,-8,i,.,.,.,.,.,.
CCOc1ccc2[nH]c3c(NCCO)ncnc3c2c1,.,i,i,i,-5,i,.,.,.,.,.,.
